Results from ChEMBL document CHEMBL4689842, “EUbOPEN Chemogenomics Library wave 1” (2021).

Legend:
Assay type in all cases: toxicity, cell-based
HEK-293T [1] = test: Multiplex assay against HEK293T; conditions: human;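 as to Population Tubulin-Different-Phenotype (%): share of the cells with healthy nuclei that show this phenotype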
Method in brief: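 Live cells were stained at seeding with Hoechst33342, BioTracker Green Microtubule Cytoskeleton Dye, MitoTracker Red and Annexin V Alexa Fluor 680. Following compound addition, they were imaged on a CQ1 microscope at 37°C and 5% CO2 and gated by CellPathfinder machine learning into Hoechst high-intensity objects or normal cells, with normal cells split into healthy, pyknosed or fragmented nuclei and pyknosed cells into mitotic or apoptotic. Tubulin, mitochondrial-mass and membrane-permeability phenotypes are per cents of healthy-nucleus cells.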

HEK-293T [2] = test: Incucyte cell viability with HEK293T; conditions: human, 10 µM, compound concentration 10 uM; also: filed as whole numbers so only -1 and 0 and 1 occur
Fibroblast = test: Incucyte cell viability with human fibroblast; conditions: 10 µM, compound concentration 10 uM; also: filed as whole numbers so only -1 and 0 and 1 occur
[3] = 12 h, 1 µM, compound concentration 1 uM, replicate 1
[4] = 12 h, 1 µM, compound concentration 1 uM, replicate 2
[5] = 12 h, 10 µM, compound concentration 10 uM, replicate 1
[6] = 12 h, 10 µM, compound concentration 10 uM, replicate 2
[7] = 24 h, 1 µM, compound concentration 1 uM, replicate 1
[8] = 24 h, 1 µM, compound concentration 1 uM, replicate 2
[9] = 24 h, 10 µM, compound concentration 10 uM, replicate 1
[10] = 24 h, 10 µM, compound concentration 10 uM, replicate 2
[11] = 12 h, replicate number 1, timepoint 12 hours
[12] = 18 h, replicate number 1, timepoint 18 hours
[13] = 24 h, replicate number 1, timepoint 24 hours

CC[C@@H]1C(=O)N(C)c2cnc(Nc3ccc(C(=O)NC4CCN(C)CC4)cc3OC)nc2N1C1CCCC1 [BI-2536]
Population Apoptotic (%) (HEK-293T [1]; [3]): 15% | Population Fragmented Nuclei (%) (HEK-293T [1]; [3]): 15% | Population Healthy Nuclei (%) (HEK-293T [1]; [3]): 61% | Population Hoechst High Intensity Objects (%) (HEK-293T [1]; [3]): 12% | Population Membrane Permeable-Phenotype (%) (HEK-293T [1]; [3]): 12% | Population Mitochondria Different-Phenotype (%) (HEK-293T [1]; [3]): 10% | Population Mitotic Cells (%) (HEK-293T [1]; [3]): 84% | Population Normal (%) (HEK-293T [1]; [3]): 87% | Population Pyknosed Nuclei (%) (HEK-293T [1]; [3]): 22% | Population Tubulin-Different-Phenotype (%) (HEK-293T [1]; [3]): 14% | Total Cell Count (HEK-293T [1]; [3]): 578 | Population Apoptotic (%) (HEK-293T [1]; [4]): 12% | Population Fragmented Nuclei (%) (HEK-293T [1]; [4]): 3% | Population Healthy Nuclei (%) (HEK-293T [1]; [4]): 82% | Population Hoechst High Intensity Objects (%) (HEK-293T [1]; [4]): 2% | Population Membrane Permeable-Phenotype (%) (HEK-293T [1]; [4]): 7% | Population Mitochondria Different-Phenotype (%) (HEK-293T [1]; [4]): 28% | Population Mitotic Cells (%) (HEK-293T [1]; [4]): 87% | Population Normal (%) (HEK-293T [1]; [4]): 97% | Population Pyknosed Nuclei (%) (HEK-293T [1]; [4]): 13% | Population Tubulin-Different-Phenotype (%) (HEK-293T [1]; [4]): 41% | Total Cell Count (HEK-293T [1]; [4]): 1166 | Population Apoptotic (%) (HEK-293T [1]; [5]): 32% | Population Fragmented Nuclei (%) (HEK-293T [1]; [5]): 17% | Population Healthy Nuclei (%) (HEK-293T [1]; [5]): 59% | Population Hoechst High Intensity Objects (%) (HEK-293T [1]; [5]): 11% | Population Membrane Permeable-Phenotype (%) (HEK-293T [1]; [5]): 17% | Population Mitochondria Different-Phenotype (%) (HEK-293T [1]; [5]): 40% | Population Mitotic Cells (%) (HEK-293T [1]; [5]): 67% | Population Normal (%) (HEK-293T [1]; [5]): 88% | Population Pyknosed Nuclei (%) (HEK-293T [1]; [5]): 23% | Population Tubulin-Different-Phenotype (%) (HEK-293T [1]; [5]): 90% | Total Cell Count (HEK-293T [1]; [5]): 497 | Population Apoptotic (%) (HEK-293T [1]; [6]): 12% | Population Fragmented Nuclei (%) (HEK-293T [1]; [6]): 4% | Population Healthy Nuclei (%) (HEK-293T [1]; [6]): 81% | Population Hoechst High Intensity Objects (%) (HEK-293T [1]; [6]): 3% | Population Membrane Permeable-Phenotype (%) (HEK-293T [1]; [6]): 24% | Population Mitochondria Different-Phenotype (%) (HEK-293T [1]; [6]): 43% | Population Mitotic Cells (%) (HEK-293T [1]; [6]): 87% | Population Normal (%) (HEK-293T [1]; [6]): 96% | Population Pyknosed Nuclei (%) (HEK-293T [1]; [6]): 13% | Population Tubulin-Different-Phenotype (%) (HEK-293T [1]; [6]): 98% | Total Cell Count (HEK-293T [1]; [6]): 911 | Population Apoptotic (%) (HEK-293T [1]; [7]): 14% | Population Fragmented Nuclei (%) (HEK-293T [1]; [7]): 14% | Population Healthy Nuclei (%) (HEK-293T [1]; [7]): 62% | Population Hoechst High Intensity Objects (%) (HEK-293T [1]; [7]): 12% | Population Membrane Permeable-Phenotype (%) (HEK-293T [1]; [7]): 5% | Population Mitochondria Different-Phenotype (%) (HEK-293T [1]; [7]): 12% | Population Mitotic Cells (%) (HEK-293T [1]; [7]): 85% | Population Normal (%) (HEK-293T [1]; [7]): 87% | Population Pyknosed Nuclei (%) (HEK-293T [1]; [7]): 23% | Population Tubulin-Different-Phenotype (%) (HEK-293T [1]; [7]): 19% | Total Cell Count (HEK-293T [1]; [7]): 553 | Population Apoptotic (%) (HEK-293T [1]; [8]): 6% | Population Fragmented Nuclei (%) (HEK-293T [1]; [8]): 2% | Population Healthy Nuclei (%) (HEK-293T [1]; [8]): 66% | Population Hoechst High Intensity Objects (%) (HEK-293T [1]; [8]): 4% | Population Membrane Permeable-Phenotype (%) (HEK-293T [1]; [8]): 2% | Population Mitochondria Different-Phenotype (%) (HEK-293T [1]; [8]): 22% | Population Mitotic Cells (%) (HEK-293T [1]; [8]): 93% | Population Normal (%) (HEK-293T [1]; [8]): 95% | Population Pyknosed Nuclei (%) (HEK-293T [1]; [8]): 31% | Population Tubulin-Different-Phenotype (%) (HEK-293T [1]; [8]): 48% | Total Cell Count (HEK-293T [1]; [8]): 1114 | Population Apoptotic (%) (HEK-293T [1]; [9]): 39% | Population Fragmented Nuclei (%) (HEK-293T [1]; [9]): 17% | Population Healthy Nuclei (%) (HEK-293T [1]; [9]): 57% | Population Hoechst High Intensity Objects (%) (HEK-293T [1]; [9]): 12% | Population Membrane Permeable-Phenotype (%) (HEK-293T [1]; [9]): 7% | Population Mitochondria Different-Phenotype (%) (HEK-293T [1]; [9]): 80% | Population Mitotic Cells (%) (HEK-293T [1]; [9]): 60% | Population Normal (%) (HEK-293T [1]; [9]): 87% | Population Pyknosed Nuclei (%) (HEK-293T [1]; [9]): 25% | Population Tubulin-Different-Phenotype (%) (HEK-293T [1]; [9]): 93% | Total Cell Count (HEK-293T [1]; [9]): 510 | Population Apoptotic (%) (HEK-293T [1]; [10]): 11% | Population Fragmented Nuclei (%) (HEK-293T [1]; [10]): 11% | Population Healthy Nuclei (%) (HEK-293T [1]; [10]): 62% | Population Hoechst High Intensity Objects (%) (HEK-293T [1]; [10]): 3% | Population Membrane Permeable-Phenotype (%) (HEK-293T [1]; [10]): 8% | Population Mitochondria Different-Phenotype (%) (HEK-293T [1]; [10]): 59% | Population Mitotic Cells (%) (HEK-293T [1]; [10]): 88% | Population Normal (%) (HEK-293T [1]; [10]): 96% | Population Pyknosed Nuclei (%) (HEK-293T [1]; [10]): 26% | Population Tubulin-Different-Phenotype (%) (HEK-293T [1]; [10]): 97% | Total Cell Count (HEK-293T [1]; [10]): 1005 | Growth Rate (HEK-293T [2]; 0 h, replicate number 2, timepoint 0 hours): 1 | Growth Rate (HEK-293T [2]; 6 h, replicate number 1, timepoint 6 hours): 0 | Growth Rate (HEK-293T [2]; [11]): 0 | Growth Rate (HEK-293T [2]; [12]): 0 | Growth Rate (HEK-293T [2]; [13]): 0 | Growth Rate (Fibroblast; 0 h, replicate number 1, timepoint 0 hours): 0 | Growth Rate (Fibroblast; [11]): 1 | Growth Rate (Fibroblast; [12]): 0 | Growth Rate (Fibroblast; 18 h, replicate number 2, timepoint 18 hours): 1 | Growth Rate (Fibroblast; [13]): 0
